The series is described as follows: Toxicity liver stage against HepG2, at 10uM. The class given is cell-based. Set-up: test concentration 10 uM, cell line HepG2-A16-CD81EGFP. The note with it: human, HepG2-A16-CD81EGFP cells; read-out: INHIBITION
The procedure, abridged:
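Uninfected HepG2-A16-CD81EGFP cells, 3 × 10^3 per well, 1536-well, plated on prespotted compound at 10 μM final, parasite-free screening media added to match infected plates; puromycin 10 μM positive, DMSO 0.5% negative; run in parallel with 48 h PbLuc assay at 37 °C, 5% CO2; viability by CellTiter-Glo luminescence, normalized to controls.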
As to `OCCN(Cc1nc(-c2ccc3c(c2)OCO3)no1)Cc1cccs1`, the cytotoxicity at 10 µM was -0.191%.

In the case of `CCN(CC)[C@H]1C[C@@H](Cc2cc(CO)on2)C1(C)C`, the cytotoxicity at 10 µM was 9.12%.

For the compound `COCCN1CCN(C(=O)C[C@@H]2C[C@@H](C(C)C)[C@H](CC#N)C=C2C)CC1`, the cytotoxicity at 10 µM stood at 0.788%.

Consider `COc1ccc2c(c1)CN(C)C(=O)CCN2CC(O)C(C)(C)C` (configuration not stated), for which the cytotoxicity at 10 µM was 4.17%.

Consider `NC(=O)CN1CC[C@@]2(O)CCCC[C@H]2[C@@H]1c1ccc2c(c1)OCO2`, for which the cytotoxicity at 10 µM was found to be 3.26%.

With `CC(C)c1ccc2c(c1)C1(CC(=O)Nc3[nH]ncc31)C(=O)N2C` (configuration not stated), the cytotoxicity at 10 µM is -0.582%.

For `O=C(Nc1cccnc1-n1cc(Br)cn1)C1CCCC1`, the cytotoxicity at 10 µM is -33.1%.

In the case of `CCCN1CCc2nc(SCc3ccccc3)[nH]c(=O)c2C1`, the cytotoxicity at 10 µM came to 0.279%.

As for `COc1cc(C(=O)NCCc2ccc(Cl)cc2)on1`, the cytotoxicity at 10 µM is -0.295%.

`CCOc1ncc(NC(=O)c2ccco2)c(OCC)n1`: the cytotoxicity at 10 µM is -1.76%.

Regarding `O=C(N[C@]12CC1CN(C(=O)c1ccco1)C2)c1ccoc1` (some centres not stated), the cytotoxicity at 10 µM is -1.48%.

For `Cc1ccsc1C(=O)NCC1COCc2c(C)nnn2C1` (configuration not stated), the cytotoxicity at 10 µM is -3.51%.

As for `CN1CCN(Cc2cn3c(n2)CN(C(=O)c2ccco2)CC3)CC1`, the cytotoxicity at 10 µM is -4%.

As for `CCOC(=O)C1CCN(C(=O)c2cc(Br)ccc2-n2cnnn2)CC1`, the cytotoxicity at 10 µM was -2.41%.

For `CCN(CC)c1ncc(S(=O)(=O)c2cccc(C)c2)c(N)n1`, the cytotoxicity at 10 µM is -0.707%.

As to `O=C(c1cccs1)N1CC[C@H](O)[C@@H]1Cc1ccccc1`, the cytotoxicity at 10 µM was -5.99%.

In the case of `CCC(=O)c1ccccc1NN1c2ccccc2C(=O)C1(C)OC` (configuration not stated), the cytotoxicity at 10 µM came out at 8.57%.

As to `Cc1cc(C(F)(F)F)nn1CCCNC(=O)C1CCC1`, the cytotoxicity at 10 µM was -12.2%.

Turning to `CCCc1nc(NCCCn2ccnc2)c2c(n1)c(C)nn2CC`, the cytotoxicity at 10 µM amounted to 8.26%.

As for `CCc1cc(=O)n(CC(=O)N2CCC(C)CC2)c(-c2cccc(F)c2)n1`, the cytotoxicity at 10 µM was found to be 7.63%.

Regarding `Cc1c(NC(=O)c2ccc(Br)cc2)c(C(=O)N(C)C)nn1C`, the cytotoxicity at 10 µM turned out to be 3.65%.

On to `COCC(=O)N1CCCCC1c1nc(N(C)C)ncc1-c1cc(C)no1` (configuration not stated), for which the cytotoxicity at 10 µM is 5.93%.

With `COc1ccc(C2(NC(=O)c3ccc(=O)n(C)n3)CCCC2)cc1`, the cytotoxicity at 10 µM is -0.308%.

`CC(O)CN1CCC(CN(C)Cc2cc(F)cc3cccnc23)CC1` (configuration not stated): the cytotoxicity at 10 µM is -1.26%.

Consider `CN(CC(=O)N1CCCC1)C(=O)c1ccccc1F`, for which the cytotoxicity at 10 µM came to 11.7%.

For the compound `Cc1cc(CN(C)C(=O)C(c2ccccc2)N2CCSCC2)no1` (configuration not stated), the cytotoxicity at 10 µM was -1.49%.

As for `CC(C)c1nc(C2CCCN(c3nccc(C(F)(F)F)n3)C2)no1` (configuration not stated), the cytotoxicity at 10 µM stood at 5.83%.

As to `COCCn1ccc(NCc2scnc2C)n1`, the cytotoxicity at 10 µM is -2.9%.

With `CNC(=O)C(NC(C)=O)c1ccc(F)c(F)c1` (configuration not stated), the cytotoxicity at 10 µM was -6.1%.

For `CN(C)CCn1c(=O)oc2ccc(NC(=O)N3CCCCCC3)cc21`, the cytotoxicity at 10 µM was -3.59%.

Turning to `CN(Cc1cnn(C)c1)Cc1nc(Cc2cccc(Cl)c2)no1`, the cytotoxicity at 10 µM amounted to 6.53%.

Take `Cc1ccc(-c2ccc(C(=O)NCC(N)=O)c(F)c2)cc1`: the cytotoxicity at 10 µM is -0.758%.

In the case of `COCCCNC(=O)Nc1cccc2c1CCN(S(C)(=O)=O)C2`, the cytotoxicity at 10 µM is 2.87%.

For the compound `CC(CNC(=O)Nc1ccc(F)cc1-n1cccc1)N1CCOCC1` (configuration not stated), the cytotoxicity at 10 µM was -8.71%.

Consider `CCc1nncn1CCNC(=O)N1CCCC(Cc2nccn2C)C1` (configuration not stated), for which the cytotoxicity at 10 µM was determined as 0.548%.

For `Cc1cc(C)c(CNC(=O)NCC2COc3ccccc3C2)c(=O)[nH]1` (configuration not stated), the cytotoxicity at 10 µM is 8.51%.

Take `O=C1NCCCCC1NS(=O)(=O)N1CCCCCC1` (configuration not stated): the cytotoxicity at 10 µM was found to be 4.15%.

Take `CC(C)c1noc(CN2CCOCC2C)n1` (configuration not stated): the cytotoxicity at 10 µM turned out to be 3.95%.

As for `Cc1noc(C)c1CN1CCCC1c1nnc2ccccn12` (configuration not stated), the cytotoxicity at 10 µM is -1.73%.

In the case of `CCNC(=O)N1CCc2ccc(NC(=O)C(C)c3ccsc3)cc21` (configuration not stated), the cytotoxicity at 10 µM is -3.41%.

Turning to `O=S(=O)(N1CCCC1)N(Cc1ccccc1)CC1CCCO1` (configuration not stated), the cytotoxicity at 10 µM is -0.966%.

As to `O=C(c1ccncn1)N1C[C@@H]2CN(Cc3cccnc3)CCO[C@@H]2C1`, the cytotoxicity at 10 µM was determined as 7.61%.

On to `Cc1cccc(N2CCC3(CCCN(C(=O)Cc4cccnc4)C3)C2)n1` (configuration not stated), for which the cytotoxicity at 10 µM was determined as 0.824%.

Consider `COCCCC1CCN([C@@H]2c3ccccc3C3(CCNCC3)[C@H]2O)CC1`, for which the cytotoxicity at 10 µM was -4.67%.

`COc1ccccc1N1CCN(C(=O)CSC(C)C)C(C)C1` (configuration not stated): the cytotoxicity at 10 µM was -3.97%.

On to `Cn1ccnc1-c1cn(CCCc2csc(N)n2)nn1`, for which the cytotoxicity at 10 µM came to 0.963%.

In the case of `CCN(CC)CCn1cnc(-c2ccccc2)c1-c1cnn(CC)c1`, the cytotoxicity at 10 µM was 3.37%.

Regarding `c1cc2c(cc1Cn1cc(C3CCOC3)nn1)OCO2` (configuration not stated), the cytotoxicity at 10 µM was 3.86%.

In the case of `Cc1cc2nc(C(C)C)cc(N3CCC(N(C)C)C3)n2n1` (configuration not stated), the cytotoxicity at 10 µM is -3.88%.

As to `CCCc1cnc(C)nc1N1CCC(Cn2cc(C(C)O)nn2)CC1` (configuration not stated), the cytotoxicity at 10 µM was found to be 1.92%.

`Cc1cc(C)c2nc(CN3CCC(N4CCOC4=O)CC3)cc(O)c2c1`: the cytotoxicity at 10 µM is -0.213%.

Regarding `CCOCC1CCN(C(=O)C(c2cccc(F)c2)N(C)C)CC1` (configuration not stated), the cytotoxicity at 10 µM was -4.57%.

Take `Cc1ccc(N2CCN(C(=O)C3CN(C)C(=O)N3)CC2=O)cc1` (configuration not stated): the cytotoxicity at 10 µM is -2.61%.

As for `O=C(N[C@@H]1CCN(c2ncc(Cl)cc2Cl)C[C@H]1O)c1cnccn1`, the cytotoxicity at 10 µM is -8.92%.

As for `CCOC(=O)CC1CCCCN1C(=O)c1cc(C)on1` (configuration not stated), the cytotoxicity at 10 µM was 5.53%.

Take `CNc1cc(C)nc(N2CCC3(CC2)[C@H](O)C[C@@H]3O)n1`: the cytotoxicity at 10 µM was -17.5%.

`Cc1cc(C(=O)N2C[C@@H](CN3CCCCC3)[C@@H](CO)C2)ccc1O`: the cytotoxicity at 10 µM turned out to be 0.251%.

On to `CCCc1ncc(CN(CCOC)Cc2cccs2)cn1`, for which the cytotoxicity at 10 µM was -0.683%.

`CNC(=O)[C@@H]1C[C@H](N)CN1S(=O)(=O)c1cc(C)c(Cl)cc1C`: the cytotoxicity at 10 µM is -0.869%.

For the compound `O=C1CC(NCc2ccccn2)CN1CCc1ccc(F)cc1` (configuration not stated), the cytotoxicity at 10 µM is 7.18%.

In the case of `CN(Cc1ccsc1)C(=O)CN1CCCC(Cn2cncn2)C1` (configuration not stated), the cytotoxicity at 10 µM was -11.3%.

Turning to `Cc1csc(C2CCCCN2C(=O)c2cc(C)n(C)n2)n1` (configuration not stated), the cytotoxicity at 10 µM is -17.9%.

`Cn1nccc1C(=O)Nc1cc(C(F)(F)F)c[nH]c1=O`: the cytotoxicity at 10 µM was -6.54%.

`COc1cc(CNCCn2cc(C)cn2)cc2c1OCCO2`: the cytotoxicity at 10 µM is -9.07%.

For `N#Cc1cnn(-c2ccc(C(=O)N(C3CCCCC3)C3CC3)cc2)c1N`, the cytotoxicity at 10 µM was -2.54%.

As for `COc1ccc(Cl)cc1CC(=O)N1CCN(CC(C)O)CC1` (configuration not stated), the cytotoxicity at 10 µM was -17.1%.

Consider `O=C(COCc1ccccc1Cl)N1CCCC(n2ccnc2)C1` (configuration not stated), for which the cytotoxicity at 10 µM was -25.1%.

As for `O=C(c1sccc1C1CC1)N1CCN(Cc2cscn2)CC1`, the cytotoxicity at 10 µM was 1.97%.

As to `Cc1nc(CN(C)C2CCN(Cc3cccc(F)c3)C2)no1` (configuration not stated), the cytotoxicity at 10 µM is -15%.

Take `Cc1nc2ccccc2nc1CN1CCCCC1Cn1cccn1` (configuration not stated): the cytotoxicity at 10 µM was found to be 3.94%.

With `CC(C)S(=O)(=O)C(C)C(=O)NCc1cccc(N2CCCCC2=O)c1` (configuration not stated), the cytotoxicity at 10 µM was -7.91%.

With `Cc1cccc(CN(C)Cc2nc3c(cnn3C)c(=O)[nH]2)c1`, the cytotoxicity at 10 µM was -8.08%.

Consider `CCn1cc(NC(=O)NCC(c2cccc(F)c2)N(C)C)cn1` (configuration not stated), for which the cytotoxicity at 10 µM was 0.633%.

With `CCC(O)CN1CCN(C(=O)c2cccn2Cc2ccccc2)CC1` (configuration not stated), the cytotoxicity at 10 µM is -8.03%.

Turning to `CCNC(c1cccnc1)c1ccc(F)c(F)c1` (configuration not stated), the cytotoxicity at 10 µM was 1.03%.

For the compound `C1CC(c2noc(C3CC3)n2)CN(Cc2noc(C3CC3)n2)C1` (configuration not stated), the cytotoxicity at 10 µM was -5.16%.

With `COCc1nc(C(=O)N2CCCC(n3cccn3)C2)cs1` (configuration not stated), the cytotoxicity at 10 µM was -7.42%.

With `CC(NC(=O)NCc1ccc(Cl)s1)c1ccccn1` (configuration not stated), the cytotoxicity at 10 µM came out at 1.64%.

Take `Cc1noc(C(C)C)c1C(=O)N1CCCN(Cc2cscn2)CC1`: the cytotoxicity at 10 µM is -3.56%.

Consider `CCc1nnc(CN2CCN(C(=O)c3ccccn3)CC2)o1`, for which the cytotoxicity at 10 µM was determined as 3.49%.

With `Cc1oc(-c2ccco2)nc1CC(=O)N1CCN(C2CCC2)CC1`, the cytotoxicity at 10 µM worked out at 4.33%.

Regarding `CCC(CO)NCc1ccc(-c2ccc(Cl)cc2)o1` (configuration not stated), the cytotoxicity at 10 µM was 5.24%.

`Cn1cc(N2C(=O)CC[C@@H]3[C@H]2CCN3CCc2ccccc2)cn1`: the cytotoxicity at 10 µM was determined as 15.6%.

For the compound `O=C(N1CCCO1)[C@@]12CCO[C@@H]1CCN(Cc1cccnc1)C2`, the cytotoxicity at 10 µM is -4.26%.

As to `c1cncc(CN2CCC3(COCCN(C4CCOCC4)C3)C2)c1` (configuration not stated), the cytotoxicity at 10 µM was found to be 1.46%.

For the compound `COCCn1cc2c(n1)C(CNCc1cccc(OC)c1)OCC2` (configuration not stated), the cytotoxicity at 10 µM was -4.52%.

With `CCN1CCN(C)C2(CCN(Cc3ccsc3)CC2)C1=O`, the cytotoxicity at 10 µM came to 0.317%.

In the case of `CN(C)c1ncc2c(c1C(=O)O)CCN(Cc1ccco1)C2`, the cytotoxicity at 10 µM came to 3.57%.

Consider `O=C(C1CCOC1)N1C[C@H]2CN(Cc3cccnc3)C(=O)[C@H]2C1` (some centres not stated), for which the cytotoxicity at 10 µM is -108%.

Turning to `CCOC1COC2(CCN(Cc3ccc(C)cc3)CC2)C1` (configuration not stated), the cytotoxicity at 10 µM was -8.28%.

As for `CN(C)C(=O)N1CCN(Cc2cnn(C)c2)CC2(CNC(=O)C2)C1` (configuration not stated), the cytotoxicity at 10 µM worked out at 1.21%.

On to `O=C(CN1CCN(CC(O)C2CC2)CC1)NCc1ccccc1Cl` (configuration not stated), for which the cytotoxicity at 10 µM is 5.23%.

On to `CN1C(=O)C2(CCN(S(C)(=O)=O)CC2)c2cc(F)ccc21`, for which the cytotoxicity at 10 µM is -106%.

As to `CCCC(=O)NC1CCc2c(ccc(=O)n2Cc2csc(C)n2)C1` (configuration not stated), the cytotoxicity at 10 µM was found to be 3.79%.

For `O=C1C[C@@H]2CC[C@H](CN1)N2C(=O)CCc1ccc2c(c1)OCO2`, the cytotoxicity at 10 µM is -5%.

In the case of `O=C(c1ccco1)N1C2CCC(O)(CC2)C1CN1CCOCC1` (configuration not stated), the cytotoxicity at 10 µM stood at 6.93%.

Consider `COc1ccc(CN2C[C@@H]3C(CC(=O)N4CCCC4)[C@@H]3C2)cc1` (some centres not stated), for which the cytotoxicity at 10 µM is -13.8%.
